RORA inh: inhibitors of human nuclear receptor RORA | CHO-K1 Gal4-RORA LBD luciferase reporter, luminescence | P35398 | inhibition, % at 10 µM | actives 0.43% (n = 65,000);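 active means inhibition above the mean of all tested compounds plus 3 SD, cut at about 52% in these data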
Target sequence (P35398 whole entry, looked up, the tested form may be a part): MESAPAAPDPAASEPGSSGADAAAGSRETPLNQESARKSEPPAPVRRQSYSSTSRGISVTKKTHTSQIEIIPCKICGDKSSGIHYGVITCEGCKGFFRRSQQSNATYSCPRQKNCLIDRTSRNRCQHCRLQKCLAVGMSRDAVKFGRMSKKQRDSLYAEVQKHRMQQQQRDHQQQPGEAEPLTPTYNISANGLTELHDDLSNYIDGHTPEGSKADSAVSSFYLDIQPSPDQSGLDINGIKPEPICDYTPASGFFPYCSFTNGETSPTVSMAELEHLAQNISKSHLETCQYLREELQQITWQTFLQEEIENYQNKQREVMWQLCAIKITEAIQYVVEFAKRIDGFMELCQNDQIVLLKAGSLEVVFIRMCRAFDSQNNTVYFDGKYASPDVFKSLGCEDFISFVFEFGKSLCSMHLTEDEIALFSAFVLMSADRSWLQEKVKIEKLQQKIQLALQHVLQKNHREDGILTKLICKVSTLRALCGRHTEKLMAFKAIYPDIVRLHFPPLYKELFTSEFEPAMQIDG
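System: transiently transfected CHO-K1 cells, Gal4-DBD/human RORA-LBD fusion plus 5xGal4-luciferase reporter. Doses: one dose of 10 µM final. Timing: 20 h compound treatment, 37 °C. Measured by: luminescence. Evaluation: % inhibition of basal luciferase versus +RORA/-RORA DMSO controls. Benchmarks: mock-transfected cells as 100%, +RORA DMSO cells as 0%. Replicates: single test per compound.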
Numbers stand for hits; n = inactive. Many of the other results were omitted from the sample, so hits are more common in it than they were.

SMILES	RORA inh
Cn1c(-c2ccccc2)cc2c3no[n+]([O-])c3ccc21	66.4
COc1cc(C(=O)NC2=NCCS2)ccc1OCc1c(C)noc1C	n
O=C(O)CNC1=NCCC1	n
O=C(Nc1ccc(CN2CCOCC2)cc1)c1cccc(F)c1	n
CCC(C)Nc1nc(OC)nc(N(C)C#N)n1 (configuration not stated)	n
CCN(CC)c1ccc(NC(=O)c2ccccc2F)cc1	n
COc1ccc(CCNc2ncnc3c2oc2ccccc23)cc1OC	84
Cc1cccc(-n2ncc3c(N(C)C4CCCCC4)ncnc32)c1	73.1
O=C1Nc2cc(Cl)cnc2N2CCCC12 (configuration not stated)	n
CCn1c(-c2ccc(N(C)C)cc2)nc2ccccc21	n
O=C(Nc1nnc(C(F)(F)F)s1)c1cccnc1	n
COC(=O)[C@@H](NC(=O)NCc1ccco1)C(C)C	n
CCOc1ccc(-c2cc(CCCC(=O)NCCc3ccc(OC)c(OC)c3OC)no2)cc1	57.3
c1ccc(-n2ncc3c(N4CCCCC4)ncnc32)cc1	62
CC(C)CCn1nnnc1C(c1ccc(N(C)C)cc1)N1CCN(C(=O)c2ccco2)CC1 (configuration not stated)	n
Cc1cccc(-c2noc(Cc3ccccc3)n2)c1	n
O=S(=O)(Nc1nc2ccccc2nc1NCc1ccco1)c1cccs1	n
CCN1CCN(C(=O)c2cc3nc(-c4ccccc4)cc(C(F)(F)F)n3n2)CC1	n
O=C(CCNS(=O)(=O)c1cccc2nsnc12)N1CC(=O)N(CCc2ccccc2)C(=O)C1	n
COC(=O)c1cc(-c2ccccc2)n(CC(=O)O)c1C	n
CCC(C(=O)Nc1ccccc1OC)n1c(C(=O)OC)cc2ccsc21 (configuration not stated)	n
c1ccc2c(c1)CCN(c1ncnc3c1[nH]c1ccccc13)C2	89.3
C/C(=C\C(=O)c1ccc(C)o1)Nc1ccc(C(=O)O)cc1C	n
CC(=O)N1CCc2cc(C(=O)CN3CCN(C(=O)c4ccco4)CC3)ccc21	n
CCc1ccccc1NC(=O)c1ccc(F)c(S(=O)(=O)N2CCC(C(N)=O)CC2)c1	n
SMILES	RORA inh
O=c1cc(N2CCc3ccccc32)[nH]c(=O)n1Cc1ccc(F)cc1	n
CC1(C)CC(=O)c2cc(OCC(=O)NCCN3CCCc4ccccc43)ccc2O1	n
Cc1cccc(-n2ncc3c(N4CCC5(CC4)OCCO5)ncnc32)c1	n
Cc1ccc(N(CN2C(=O)C3CC=CCC3C2=O)C(=O)c2ccco2)cc1Cl (configuration not stated)	n
Cn1nc(CC(=O)Nc2ccc(N3CCN(C(=O)OC(C)(C)C)CC3)cc2)c2ccccc2c1=O	86
CC(=O)Nn1c(-c2ccccc2)cc2ccccc21	n
CC(C)CCNC(=O)NC(=O)COc1ccccc1C#N	n
CCOC(=O)C1=C(C)SC2=NS(=O)(=O)CCN21	n
CCOC(=O)c1c(N)sc(C(=O)Nc2ccc3c(c2)OCO3)c1C	54
O=S(=O)(c1ccc(NC2CCCCC2)cc1)N1CCOCC1	n
O=C1/C(=C/Nc2ccc3c(c2)OCO3)CCc2ccccc21	72.4
CCOc1ccc2nc(N3CCC(C(=O)N4CCN(c5ncccn5)CC4)CC3)sc2c1	n
Cc1cc(C)n(-c2ccc(C(=O)Nc3ccc4c(c3)OCCO4)cc2)n1	n
CCOC(=O)N1CCN(Cc2nc3c(c(=O)[nH]c(=O)n3C)n2CCCc2ccccc2)CC1	n
O=C(Nc1nc2ccccc2[nH]1)c1ccc(F)cc1	54
CCc1ccc(-c2nnn(CCC(=O)OC)n2)cc1	53.3
COc1ccc(OCCCSc2ncccn2)cc1	n
c1ccc(CN2CCN(c3nc(-c4ccccc4)nc(-n4ccnc4)n3)CC2)cc1	n
CCOc1ccc(-c2nc(-c3ccccc3)no2)cc1OCC	n
Cc1cccc(C)c1OCc1nnc(SCC(=O)Nc2ccccc2F)o1	n
CCCCC(=O)NC(Nc1ccc(C)cn1)(C(=O)OCC)C(F)(F)F (configuration not stated)	n
CCOc1cc(N2CCOCC2)c(OCC)cc1NS(=O)(=O)c1ccc(Cl)s1	n
Cc1cc(C)cc(Nc2ccc(C(=O)O)cc2N)c1	71.1
Cn1nc(C(C)(C)C)cc1C(=O)NCc1ccc(N2CCCC2=O)cc1	86
CCN(CC)C(=O)COc1ccc(-c2ccccc2)cc1	n
SMILES	RORA inh
Cc1nnc(SCC(=O)Nc2ccc3c(c2)COC3=O)n1-c1ccccc1	n
Cc1cccc(NC(=O)CSc2nnc(-c3cc(C)n(-c4ccccc4)c3C)o2)c1C	63
CCOC(=O)c1cnc(SCC(=O)c2ccccc2)nc1N	n
COc1ccc(C)cc1-n1nnnc1SCc1nc2ccccc2s1	n
Cc1cc(N2CCCCC2)n2ncc(-c3ccc(Cl)cc3)c2n1	n
Cc1cccc(-n2ncc3c(NCc4ccccc4)ncnc32)c1	n
COc1ccc(C2CCCN2C(=O)Nc2cccc(C(C)=O)c2)cc1OC (configuration not stated)	n
Clc1ncn(C23CC4CC(CC(C4)C2)C3)n1	n
COc1ccc(Nc2nc(C)cc(C)c2C#N)cc1	n
COc1ccc(OC)c(-n2nnnc2SCC(=O)Nc2ccc(C(=O)N3CCCCC3)cc2)c1	n
COc1ccc(S(=O)(=O)NCc2ccco2)cc1-c1nnc2c3ccccc3c(C)nn12	n
COc1ccc(-c2nnc(SCC(=O)Nc3ncc(C)s3)n2-c2ccccc2)cc1OC	n
CNC(=O)CCc1nc(-c2ccc(C(C)(C)C)cc2)no1	89
Cc1cc(C)n(-c2ncnc3c2oc2ccccc23)n1	n
CCCCc1ccc(NC(=O)C2CCCO2)cc1 (configuration not stated)	n
Cc1ccc(-n2ncc3c2ncn2c(C)nnc32)cc1C	n
CCCC(NS(=O)(=O)c1ccc(Br)cc1)C(=O)O (configuration not stated)	n
COc1ccc(C(=O)Nn2c(SCC(=O)NCc3ccco3)nc3ccccc3c2=O)cc1	59
Cc1ccc(NC(=O)Cn2nc(C)c3ccccc3c2=O)cc1F	n
Cn1c(N)c(C(=O)COC(=O)c2cccs2)c(=O)n(C)c1=O	n
COc1ccc(-c2cc(=O)c3ccccc3s2)cc1	n
CCOC(=O)c1c(N)sc2c1CCC1C(=O)N(C3CCCCC3)C(=O)C21 (configuration not stated)	n
Cc1ccc(-n2nnnc2SCC(=O)N2CCN(C(=O)c3ccco3)CC2)c(C)c1	n
Cc1n[nH]c(C)c1S(=O)(=O)NCCc1ccc(Cl)cc1	n
COc1ccc(CCNC(=O)CSc2nc(-c3ccco3)cc(C(F)(F)F)n2)cc1OC	n
SMILES	RORA inh
COc1ccc(NC(=O)CSc2nnc(Cn3c(=O)sc4ccccc43)n2C)c(OC)c1	n
CCCCCCOc1ccc(OCC(O)CN2C(=O)NC(C)(C)C2=O)cc1 (configuration not stated)	n
CCOC(=O)c1[nH]c(C)c(C(=O)Nc2cccc(Cl)c2C)c1C	n
c1ccc(-n2ncc3c(NC4CCCCCC4)ncnc32)cc1	n
CN(C)C(=O)CCc1nc(-c2ccc(C(C)(C)C)cc2)no1	82
CCOC(=O)N1CCN(C(=O)CSc2nnc(CNC(=O)c3c(F)cccc3Cl)o2)CC1	n
CC1CCN(c2ccc(C(=O)O)cc2N)CC1	n
COc1cccc(-c2cc(C(F)(F)F)nc(NCc3ccco3)n2)c1	n
O=C(Nc1ccc2c(c1)OCO2)c1cccc(F)c1	n
